Measurements as given in ChEMBL document CHEMBL1153560, “In vitro activities of doripenem and six comparator drugs against 423 aerobic and anaerobic bacterial isolates from infected diabetic foot wounds” (2008).
≈ marks a conversion by molar mass, not a printed value.

Experiments:
Format in all cases: functional
[1] = system: Corynebacterium aurimucosum; assay: Antibacterial activity against Corynebacterium aurimucosum isolated from patient with diabetic foot infection assessed as percent resistant isolates after 48 hrs by broth microdilution method
Method in brief: (§1)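 Isolates subcultured on Trypticase soy blood agar. Broth microdilution in cation-adjusted Mueller-Hinton broth with lysed horse blood, using in-house twofold dilution trays stored at −70°C. Inoculum from overnight colonies at about 5 × 10^5 CFU/ml final. Read after 18 to 24 h at 37°C, up to 48 h for some Corynebacterium strains.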

[2] = system: Corynebacterium urealyticum; assay: Antibacterial activity against Corynebacterium urealyticum isolated from patient with diabetic foot infection assessed as percent resistant isolates after 48 hrs by broth microdilution method; method in brief: as §1
[3] = system: Corynebacterium striatum; assay: Antibacterial activity against Corynebacterium striatum isolated from patient with diabetic foot infection assessed as percent resistant isolates after 48 hrs by broth microdilution method; method in brief: as §1
[4] = system: Corynebacterium accolens; assay: Antibacterial activity against Corynebacterium accolens isolated from patient with diabetic foot infection assessed as percent resistant isolates after 48 hrs by broth microdilution method; method in brief: as §1
[5] = system: Staphylococcus epidermidis; assay: Antibacterial activity against Staphylococcus epidermidis isolated from patient with diabetic foot infection after 18 to 24 hrs by broth microdilution method
Method in brief: (§2)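 Isolates were subcultured on Trypticase soy blood agar and tested by broth microdilution in cation-adjusted Mueller-Hinton broth. In-house trays of twofold drug dilutions were stored at −70°C. Overnight colonies gave a final inoculum of about 5 × 10^5 CFU/ml. Plates were read after 18 to 24 h at 37°C.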

[6] = system: Streptococcus agalactiae; assay: Antibacterial activity against Streptococcus agalactiae isolated from patient with diabetic foot infection after 18 to 24 hrs by broth microdilution method
Method in brief: (§3)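 Streptococcal isolates were subcultured on Trypticase soy blood agar. Broth microdilution used cation-adjusted Mueller-Hinton broth with lysed horse blood, in in-house trays of serial twofold drug dilutions stored at −70°C. Overnight colonies were suspended to a final inoculum of approximately 5 × 10^5 CFU/ml. MIC was read after 18 to 24 h incubation at 37°C.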

[7] = system: Streptococcus dysgalactiae subsp. equisimilis; assay: Antibacterial activity against Streptococcus dysgalactiae subsp. equisimilis isolated from patient with diabetic foot infection after 18 to 24 hrs by broth microdilution method; method in brief: as §3
[8] = system: Streptococcus pyogenes; assay: Antibacterial activity against Streptococcus pyogenes isolated from patient with diabetic foot infection after 18 to 24 hrs by broth microdilution method; method in brief: as §3
[9] = system: Streptococcus dysgalactiae subsp. equisimilis; assay: Antibacterial activity against Streptococcus dysgalactiae subsp. equisimilis isolated from patient with diabetic foot infection assessed as percent resistant isolates after 18 to 24 hrs by broth microdilution method
Method in brief: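 Streptococci subcultured on Trypticase soy blood agar and tested by broth microdilution in cation-adjusted Mueller-Hinton broth with lysed horse blood. In-house twofold dilution trays stored at −70°C. About 5 × 10^5 CFU/ml final inoculum from overnight colonies. Read after 18 to 24 h at 37°C.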

[10] = system: Streptococcus pyogenes; assay: Antibacterial activity against Streptococcus pyogenes isolated from patient with diabetic foot infection assessed as percent resistant isolates after 18 to 24 hrs by broth microdilution method
Method in brief: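 Isolates subcultured on Trypticase soy blood agar. MICs by broth microdilution in cation-adjusted Mueller-Hinton broth with lysed horse blood, in in-house trays of serial twofold drug dilutions stored at −70°C. Colonies from overnight growth were suspended to a final inoculum of about 5 × 10^5 CFU/ml. Read after 18–24 h at 37°C.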

[11] = system: Corynebacterium aurimucosum; assay: Antibacterial activity against Corynebacterium aurimucosum isolated from patient with diabetic foot infection after 48 hrs by broth microdilution method
Method in brief: (§4)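 Isolates were subcultured on Trypticase soy blood agar. Broth microdilution used cation-adjusted Mueller-Hinton broth with lysed horse blood, in-house trays of twofold drug dilutions stored at −70°C. Colonies from overnight growth gave a final inoculum of about 5 × 10^5 CFU/ml. Trays were read after 18 to 24 h at 37°C, up to 48 h for some strains.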

[12] = system: Corynebacterium jeikeium; assay: Antibacterial activity against Corynebacterium jeikeium isolated from patient with diabetic foot infection after 48 hrs by broth microdilution method; method in brief: as §4
[13] = system: Corynebacterium; assay: Antibacterial activity against multi drug-resistant Corynebacterium assessed as percent of susceptible isolates at =< 4 ug/ml by NCCLS M7-A6 method
[14] = system: Enterococcus faecalis; assay: Antibacterial activity against Enterococcus faecalis after 44 to 48 hrs by agar dilution method
[15] = system: Clostridioides difficile; assay: Antibacterial activity against Clostridium difficile ATCC 700057 after 44 to 48 hrs by agar dilution method
Method in brief: (§5)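 CLSI M11-A7 agar dilution: serial twofold drug dilutions made on the test day and added to molten agar. Spots of 10^5 CFU were applied by replicator, with drug-free control plates inoculated before and after each set. Incubation was 44 to 48 h at 37°C in an anaerobic chamber. MIC was the lowest concentration giving no growth or a marked change in growth versus controls.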

[16] = system: Klebsiella oxytoca; assay: Antibacterial activity against Klebsiella oxytoca isolated from patient with diabetic foot infection after 18 to 24 hrs by broth microdilution method; method in brief: as §2
[17] = system: Staphylococcus aureus; assay: Antibacterial activity against Staphylococcus aureus ATCC 29213 after 44 to 48 hrs by agar dilution method
[18] = system: Escherichia coli; assay: Antibacterial activity against Escherichia coli ATCC 25922 after 44 to 48 hrs by agar dilution method
[19] = system: Bacteroides fragilis; assay: Antibacterial activity against Bacteroides fragilis ATCC 25285 after 44 to 48 hrs by agar dilution method; method in brief: as §5

Structure (SMILES) | Activity [1] [%] | Activity [2] [%] | Activity [3] [%] | Activity [4] [%] | MIC50 [5] [µg/mL] | MIC90 [5] [µg/mL] | MIC50 [6] [µg/mL] | MIC90 [6] [µg/mL] | MIC50 [7] [µg/mL] | MIC90 [7] [µg/mL] | MIC50 [8] [µg/mL] | MIC90 [8] [µg/mL] | Activity [9] [%] | Activity [10] [%] | MIC50 [11] [µg/mL] | MIC90 [11] [µg/mL] | MIC50 [12] [µg/mL] | MIC90 [12] [µg/mL] | MIC50 [16] [µg/mL] | MIC90 [16] [µg/mL] | other results
CCC[C@@H]1C[C@@H](C(=O)N[C@@H]([C@H]2O[C@H](SC)[C@H](O)[C@@H](O)[C@H]2O)[C@H](C)Cl)N(C)C1 [CLINDAMYCIN] | 100 | 100 | 78 | 78 | 0.25 (≈ 0.588 µM) | > 64 | 0.125 (≈ 0.294 µM) | > 64 | 0.125 (≈ 0.294 µM) | > 64 | 0.125 (≈ 0.294 µM) | > 64 | 13 | 13 | > 64 | > 64 | > 64 | > 64 |  |  | 
C[C@@H](O)[C@H]1C(=O)N2C(C(=O)O)=C(S[C@@H]3CN[C@H](CNS(N)(=O)=O)C3)[C@H](C)[C@H]12 [DORIPENEM] |  |  |  |  | 0.25 (≈ 0.595 µM) | 2 (≈ 4.76 µM) | ≤ 0.015 | 0.03 (≈ 0.0713 µM) | ≤ 0.015 | ≤ 0.015 | ≤ 0.015 | ≤ 0.015 | 0 | 0 | 1 (≈ 2.38 µM) | 8 (≈ 19 µM) | 1 (≈ 2.38 µM) | 8 (≈ 19 µM) | 0.06 (≈ 0.143 µM) | 0.125 (≈ 0.297 µM) | Activity [13]: 40%; MIC [14]: 2 µg/mL (≈ 4.76 µM); MIC [15]: 2 µg/mL (≈ 4.76 µM); MIC [17]: 0.03 µg/mL (≈ 0.0713 µM); MIC [18]: ≤ 0.015 µg/mL; MIC [19]: 0.125 µg/mL (≈ 0.297 µM)
C[C@@H](O)[C@H]1C(=O)N2C(C(=O)O)=C(S[C@@H]3CN[C@H](C(=O)Nc4cccc(C(=O)O)c4)C3)[C@H](C)[C@H]12 [ERTAPENEM] |  |  |  |  | 2 (≈ 4.21 µM) | 8 (≈ 16.8 µM) | 0.06 (≈ 0.126 µM) | 0.06 (≈ 0.126 µM) | ≤ 0.015 | ≤ 0.015 | ≤ 0.015 | ≤ 0.015 | 0 | 0 | 1 (≈ 2.1 µM) | 32 (≈ 67.3 µM) | 1 (≈ 2.1 µM) | 32 (≈ 67.3 µM) | ≤ 0.015 | ≤ 0.015 | 
C[C@@H](O)[C@H]1C(=O)N2C(C(=O)O)=C(SCCNC=N)C[C@H]12 [IMIPENEM ANHYDROUS] | 30 | 30 | 0 | 0 | 0.125 (≈ 0.418 µM) | 0.5 (≈ 1.67 µM) | ≤ 0.015 | ≤ 0.015 | ≤ 0.015 | ≤ 0.015 | ≤ 0.015 | ≤ 0.015 | 0 | 0 | 0.25 (≈ 0.835 µM) | 32 (≈ 107 µM) | 0.25 (≈ 0.835 µM) | 32 (≈ 107 µM) | 0.25 (≈ 0.835 µM) | 1 (≈ 3.34 µM) | 
C[C@@H](O)[C@H]1C(=O)N2C(C(=O)O)=C(S[C@@H]3CN[C@H](C(=O)N(C)C)C3)[C@H](C)[C@H]12 [MEROPENEM] | 20 | 20 | 0 | 0 | 1 (≈ 2.61 µM) | 4 (≈ 10.4 µM) | 0.06 (≈ 0.156 µM) | 0.06 (≈ 0.156 µM) | ≤ 0.015 | ≤ 0.015 | ≤ 0.015 | ≤ 0.015 | 0 | 0 | 1 (≈ 2.61 µM) | 16 (≈ 41.7 µM) | 1 (≈ 2.61 µM) | 16 (≈ 41.7 µM) | 0.03 (≈ 0.0782 µM) | 0.06 (≈ 0.156 µM) | 
